Reference: ChEMBL document CHEMBL1777802, “Synthesis, DNA binding, fluorescence measurements and antiparasitic activity of DAPI related diamidines” (Bioorg Med Chem, 2010)

How the values were obtained:
[1] = system: Trypanosoma brucei rhodesiense; experiment: Antiparasitic activity against Trypanosoma brucei rhodesiense STIB900
[2] = system: Poly(dA-dT)oligonucleotide
L6 = experiment: Cytotoxicity against rat L6 cells; assay type: cell-based
How it was run: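 Cultured L6 rat myoblast cells were used for the cytotoxicity measurement, giving an IC50.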

[3] = Selectivity index, ratio of IC50 for rat L6 cells to IC50 for Trypanosoma brucei rhodesiense STIB900; assay type: toxicity, cell-based; conditions: read-out: Ratio IC50
How it was run: (§1)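 Selectivity index is IC50 on cultured L6 rat myoblasts divided by IC50 on the parasite (P. falciparum K1 or T. b. rhodesiense STIB900).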

Plasmodium falciparum = experiment: Antiparasitic activity against Plasmodium falciparum K1
[4] = Selectivity index, ratio of IC50 for rat L6 cells to IC50 for Plasmodium falciparum K1; assay type: toxicity, cell-based; conditions: read-out: Ratio IC50; how it was run: as §1
[5] = system: Trypanosoma brucei rhodesiense; experiment: Ratio of DAPI IC50 to compound IC50 for Trypanosoma brucei rhodesiense STIB900

Row | Structure (SMILES) | IC50 [1] | ΔTm [2] | IC50 (L6) | selectivity ratio [3] | IC50 (Plasmodium falciparum) | selectivity ratio [4] | Ratio IC50 [5]
1 | N=C(N)c1ccc2cc(-c3ccc(-c4ccccc4)cc3)[nH]c2c1 | 8720 nM | 16 °C | 8400 nM | 0.96 | 858 nM | 9.8 | –
2 | N=C(N)c1ccc(-c2ccc(-c3nc4ccc(C(=N)N)cc4[nH]3)cc2)cc1 | – | > 27 °C | – | 2210 | – | 34000 | –
3 | Cl.Cl.N=C(N)c1ccc2cc(C#Cc3ccc(C(=N)N)c(F)c3)[nH]c2c1 | 9 nM | 16 °C | 4500 nM | 500 | 5.9 nM | 763 | 2
4 | Cl.Cl.N=C(N)c1ccc(-c2ccc(-c3cc4ccc(C(=N)N)cc4[nH]3)cc2)cc1 | – | > 27 °C | – | 5250 | – | 3180 | 9
5 | N=C(N)c1ccc(C#Cc2cc3ccc(C(=N)N)cc3[nH]2)nc1 | 215 nM | 12.2 °C | 13000 nM | 60 | 14.1 nM | 933 | –
6 | N=C(N)c1ccc2cc(C#Cc3ccc(C(=N)N)nc3)[nH]c2c1 | 3 nM | 19.1 °C | 1600 nM | 533 | 3.1 nM | 516 | –
7 | N=C(N)c1ccc(-c2ccc(-c3ccc(C(=N)N)cc3)o2)cc1 [FURAMIDINE] | – | – | 6700 nM | – | – | – | –
8 | Cl.Cl.N=C(N)c1ccc(-c2ccc(-c3cc4cc(C(=N)N)ccc4[nH]3)cc2)cc1 | 4 nM | 20.9 °C | 38900 nM | 9720 | 0.7 nM | 55600 | 4.5
9 | Cl.Cl.N=C(N)c1ccc(C#Cc2cc3ccc(C(=N)N)cc3[nH]2)cc1 | 6 nM | 19 °C | 8700 nM | 1450 | 3.8 nM | 2290 | 3
10 | N=C(N)c1ccc(-c2cc3ccc(C(=N)N)cc3[nH]2)cc1 [DAPI] | – | > 27 °C | – | 51 | – | – | –
